In brackets after ≈: the same amount, converted by molar mass. Activity calls are given as the source filed them. The rule behind the calls is not given here.
Tests used:
Rhizoctonia solani = test: Antimicrobial activity against Rhizoctonia solani at <200 ppm; format: functional, organism-based
Summary of the method: (§1)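 Antifungal test by the dialysis membrane overlay technique against the phytopathogenic fungus. Compounds were assessed at concentrations below 200 ppm.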

Caenorhabditis elegans = test: Antinematodal activity against Caenorhabditis elegans after 16 to 24 hrs; format: functional
Summary of the method: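 Model nematode C. elegans exposed to compounds in a bioassay. Lethality was scored over 16-24 h and reported as the concentration in ppm lethal to 90% (LD90) or 50% (LD50) of worms.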

Gaeumannomyces tritici = test: Antimicrobial activity against Gaeumannomyces graminis var. tritici at <200 ppm; format: functional, organism-based; summary of the method: as §1
Escherichia coli = test: Antimicrobial activity against Escherichia coli at <200 ppm; format: functional, organism-based
Endothelin-1 receptor = target: T1, Endothelin-1 receptor (Rattus norvegicus, UniProt P26684); test: Displacement of endothelin-1 from ETA receptor in rat A10 cells; format: cell-based
T1 sequence (P26684 whole entry): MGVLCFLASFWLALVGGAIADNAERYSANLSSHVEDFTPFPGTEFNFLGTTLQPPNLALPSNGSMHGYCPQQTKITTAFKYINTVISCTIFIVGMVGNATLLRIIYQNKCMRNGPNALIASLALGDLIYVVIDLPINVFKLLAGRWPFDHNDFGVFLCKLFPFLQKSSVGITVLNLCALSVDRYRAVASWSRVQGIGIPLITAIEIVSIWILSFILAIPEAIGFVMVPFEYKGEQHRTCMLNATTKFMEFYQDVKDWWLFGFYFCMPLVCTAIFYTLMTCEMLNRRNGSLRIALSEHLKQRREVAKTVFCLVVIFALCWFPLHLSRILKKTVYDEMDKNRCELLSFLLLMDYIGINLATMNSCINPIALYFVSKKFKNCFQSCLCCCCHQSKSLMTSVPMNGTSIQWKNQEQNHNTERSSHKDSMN

Structure (SMILES): COC(=O)c1cc(O)cc(OC)c1Oc1c(Cl)c(C)c(Cl)c(O)c1C(=O)OC [METYL DICHLOROASTERRATE]
- Activity (Rhizoctonia solani): inactive
- LD90 (Caenorhabditis elegans): 75 ppm
- Activity (Gaeumannomyces tritici): inactive
- Activity (Escherichia coli): inactive

Structure (SMILES): COC(=O)c1cc(O)cc(OC)c1Oc1cc(C)cc(O)c1C(=O)OC [METHYL ASTERRATE]
- Activity (Rhizoctonia solani): inactive
- LD90 (Caenorhabditis elegans): 75 ppm
- Activity (Gaeumannomyces tritici): inactive
- Activity (Escherichia coli): inactive

Structure (SMILES): COC(=O)c1cc(O)cc(OC)c1Oc1cc(C)cc(O)c1C(=O)O [ASTERRIC ACID]
- Activity (Rhizoctonia solani): inactive
- LD90 (Caenorhabditis elegans): 50 ppm
- Activity (Gaeumannomyces tritici): inactive
- IC50 (Endothelin-1 receptor): 10 µM
- Activity (Escherichia coli): inactive

Structure (SMILES): COC(=O)c1cc(O)cc(OC)c1C(=O)c1c(O)cc(C)cc1O [SULOCHRIN]
- Activity (Rhizoctonia solani): inactive
- LD90 (Caenorhabditis elegans): 50 ppm
- Activity (Gaeumannomyces tritici): inactive
- Activity (Escherichia coli): inactive

Structure (SMILES): COC(=O)c1cc(O)cc(OC)c1Oc1cc(C)c(Cl)c(O)c1C(=O)OC [METHYL CHLOROASTERRATE]
- Activity (Rhizoctonia solani): inactive
- LC50 (Caenorhabditis elegans; Caenorhabditis elegans, read-out: LD50 (the source's name)): 100 µg/mL (≈ 252 µM)
- Activity (Gaeumannomyces tritici): inactive
- Activity (Escherichia coli): inactive
